Results reported in the RNAGym collection of RNA variant scans (doi:10.1126/science.aae0568).
Variants at the floor of the assay were thinned out.

B1: tRNA (parent)
chain: GUUCCGUUGGCGUAAUGGUAACGCGUCUCCCUCCUAAGGAGAAGACUGCGGGUUCGAGUCCCGUACGGAACG

Variants of: B1
Test: yeast fitness relative to wild type (ratio to wild type); higher = fitter; tRNA-Arg(CCU), competitive growth, 37 C, YPD
How it was run: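 Start and end populations of a pooled competition were compared by 100-nucleotide paired-end sequencing of gene amplicons. The Saccharomyces cerevisiae strains carried tRNA-Arg(CCU) gene variants at the native genomic locus, synthesised with a 3% per-site mutation rate at 69 sites, and competed in YPD at 37°C for 24 hours in six parallel replicates. Darwinian fitness relative to wild type was based on the change in genotype frequencies. Genotypes required ≥ 100 starting reads, and estimates < 0.5 were set to 0.5.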

Row | Variant | yeast fitness
1 | A20C U35G C46U G67U | ≤ 0.5
2 | A20C U47C | 0.925
3 | A20C U47G A69U | 0.559
4 | A20C U47G C60G | ≤ 0.5
5 | A20C U53G | 0.623
6 | A20C U53G C66U | 0.696
7 | A20C U54A | 0.698
8 | A20C U59A | 0.697
9 | A20C U64A | 0.7
10 | A20C U64C | 0.984
11 | A20G A21C A43U G50A G52U A69C | ≤ 0.5
12 | A20G A21C C30A G41C | 0.581
13 | A20G A21C C30A G41C C66U | 0.526
14 | A20G A21C C49U | 0.548
15 | A20G A21C G39C C62G | ≤ 0.5
16 | A20G A21C G39C G48C C62G | ≤ 0.5
17 | A20G A21G G38C G50C | ≤ 0.5
18 | A20G A21U | 0.782
19 | A20G A21U A36G A40C C55U | ≤ 0.5
20 | A20G A21U C31U A45C C49U A65C | ≤ 0.5
21 | A20G A36C | 0.596
22 | A20G A36C A45C G52A G67U | ≤ 0.5
23 | A20G A36C G56C C61U | ≤ 0.5
24 | A20G A36G A45U | 0.683

Row | Variant | yeast fitness
25 | A20G A36G A65G | 0.846
26 | A20G A36U A42G G58A | ≤ 0.5
27 | A20G A36U A57C | ≤ 0.5
28 | A20G A36U C61U | 0.571
29 | A20G A36U G63C U64C | 0.666
30 | A20G A37C A40G | ≤ 0.5
31 | A20G A37G | 0.718
32 | A20G A37G G44A | 0.658
33 | A20G A37G U59A A70C | ≤ 0.5
34 | A20G A37U C46A | ≤ 0.5
35 | A20G A37U C60A | 0.626
36 | A20G A37U G48C | 0.603
37 | A20G A40C A42U A43C G48A C55G | ≤ 0.5
38 | A20G A40C A42U A43C G48A C61A A69U | ≤ 0.5
39 | A20G A40C A69G | 0.625
40 | A20G A40C C60G | ≤ 0.5
41 | A20G A40G A42G C55U | ≤ 0.5
42 | A20G A40G C49U G58A | ≤ 0.5
43 | A20G A40G C66U | 0.647
44 | A20G A40U A45C A65U | ≤ 0.5
45 | A20G A40U G51C | ≤ 0.5
46 | A20G A40U G58C | 0.77
47 | A20G A40U U64A | ≤ 0.5
48 | A20G A42C C61U | 0.573

Row | Variant | yeast fitness
49 | A20G A42C C66U | 0.625
50 | A20G A42C U64G | ≤ 0.5
51 | A20G A42G U59C | 0.634
52 | A20G A42U | 0.982
53 | A20G A43C C61U A70C | ≤ 0.5
54 | A20G A43G U47G U64G | ≤ 0.5
55 | A20G A43U A45C G67C | ≤ 0.5
56 | A20G A43U C46U A57U | ≤ 0.5
57 | A20G A43U C61G | ≤ 0.5
58 | A20G A43U C62U | 0.86
59 | A20G A45C | 0.866
60 | A20G A45G | 0.992
61 | A20G A45G C49U | 0.687
62 | A20G A45U | 1.04
63 | A20G A45U G48A C55A | ≤ 0.5
64 | A20G A45U G67C | 0.613
65 | A20G A57G | 1
66 | A20G A57G C61U C62U A69G | ≤ 0.5
67 | A20G A57U | 0.649
68 | A20G A57U A65U G68C | ≤ 0.5
69 | A20G A65C | 1.06
70 | A20G A65U | 0.901
71 | A20G A65U A69C | ≤ 0.5
72 | A20G A65U A69U | 0.857

Row | Variant | yeast fitness
73 | A20G A69C | 0.916
74 | A20G A69G | 1.04
75 | A20G A69U | 1.07
76 | A20G A70C | 0.994
77 | A20G A70G | 1.02
78 | A20G A70U | 1.06
79 | A20G C22A C24U | 0.589
80 | A20G C22A C34G C46U G63A | ≤ 0.5
81 | A20G C22A G23C | ≤ 0.5
82 | A20G C22G A45C C46G A57U | 0.553
83 | A20G C22G C27G C30U C31G G51C A65G | 0.563
84 | A20G C22G C27G C30U C31G G51C G67A A69U | ≤ 0.5
85 | A20G C22G C27G C30U C31G G51C U54C A65G | ≤ 0.5
86 | A20G C22G C49G | 0.568
87 | A20G C22G G56A G67A | ≤ 0.5
88 | A20G C22G U47C | 0.647
89 | A20G C22G U47C U53G | ≤ 0.5
90 | A20G C22U | 0.751
91 | A20G C22U C31G | 0.626
92 | A20G C22U C31G C66U | ≤ 0.5
93 | A20G C22U C49U | 0.682
94 | A20G C24A | 0.56
95 | A20G C24A C27A | 0.52
96 | A20G C24A C27A A42G A69C | 0.56

Row | Variant | yeast fitness
97 | A20G C24A C29G A37U G39A | ≤ 0.5
98 | A20G C24G | 0.575
99 | A20G C24G C60A | ≤ 0.5
100 | A20G C24G C60G C62U | 0.562
101 | A20G C24G G44C | 0.784
102 | A20G C24U A65C | 0.653
103 | A20G C24U C33U | ≤ 0.5
104 | A20G C24U C33U A43C | ≤ 0.5
105 | A20G C24U U26A C61G A65C | 0.567
106 | A20G C24U U32A C49U C55A | ≤ 0.5
107 | A20G C27A | 0.933
108 | A20G C27A C46A | 0.737
109 | A20G C27A C46G U53A C60G G67C | ≤ 0.5
110 | A20G C27A G48A | 0.762
111 | A20G C27A U35C A36G A42U | ≤ 0.5
112 | A20G C27G | 0.608
113 | A20G C27G A40U | ≤ 0.5
114 | A20G C27G A43U G63A G68C | ≤ 0.5
115 | A20G C27G A43U G68C | 0.582
116 | A20G C27G G48A | ≤ 0.5
117 | A20G C27G G52A | 0.551
118 | A20G C27U | 1.1
119 | A20G C27U A45C A57C | ≤ 0.5
120 | A20G C27U A57C | ≤ 0.5

Row | Variant | yeast fitness
121 | A20G C27U C33G A43G A57G C61U C62U | ≤ 0.5
122 | A20G C27U G58C | 0.78
123 | A20G C29A | 0.705
124 | A20G C29A A70U | 0.557
125 | A20G C29A G68A | 0.613
126 | A20G C29G A37G G67C | ≤ 0.5
127 | A20G C29G A40G C49G | ≤ 0.5
128 | A20G C29G C34A | ≤ 0.5
129 | A20G C29U | 0.88
130 | A20G C29U A37G C66U | ≤ 0.5
131 | A20G C29U A57C | ≤ 0.5
132 | A20G C29U C34U G50A C55G | ≤ 0.5
133 | A20G C29U C55G A57C C61U | 0.746
134 | A20G C29U G38A G48C C62G | ≤ 0.5
135 | A20G C29U U47G C49U | ≤ 0.5
136 | A20G C30A | 1
137 | A20G C30A C55A G68A | ≤ 0.5
138 | A20G C30A G48A U53G | 0.505
139 | A20G C30G | 0.593
140 | A20G C30G G56C C62U | ≤ 0.5
141 | A20G C30U | 0.871
142 | A20G C30U C55U | ≤ 0.5
143 | A20G C31A | 0.8
144 | A20G C31G | 0.966

Row | Variant | yeast fitness
145 | A20G C31G C46G G50A | ≤ 0.5
146 | A20G C31G C46G G50A G67C | ≤ 0.5
147 | A20G C31G C55G A70G | ≤ 0.5
148 | A20G C31G U64C | 0.694
149 | A20G C31U | 0.995
150 | A20G C31U A36U | 0.53
151 | A20G C31U A65U | 0.695
152 | A20G C33A A36C U47A C66A | ≤ 0.5
153 | A20G C33A A37G C62A | ≤ 0.5
154 | A20G C33A A43U G44A A69C | ≤ 0.5
155 | A20G C33A A57G | 0.52
156 | A20G C33A G44A | 0.535
157 | A20G C33A G44A C61U | 0.553
158 | A20G C33G C49A U54G A65G | ≤ 0.5
159 | A20G C33G U53A | ≤ 0.5
160 | A20G C33U A40G C62G A70U | ≤ 0.5
161 | A20G C33U C49G G50C | ≤ 0.5
162 | A20G C33U G39A A69C | ≤ 0.5
163 | A20G C34A A36G C66U | ≤ 0.5
164 | A20G C34A U47A C61G | ≤ 0.5
165 | A20G C34G C62U | ≤ 0.5
166 | A20G C34U A40U A42U U64A | ≤ 0.5
167 | A20G C34U A43C A57U G58A C62G | ≤ 0.5
